Laboratory results from ChEMBL document CHEMBL1125735, “trans-hexahydroindolo[4,3-ab]phenanthridines ("benzergolines"), the first structural class of potent and selective dopamine D1 receptor agonists lacking a catechol group” (1991).

Columns and labels:
[1] = tested on: Dopamine D1 receptor (Bos taurus); assay: Compound was evaluated for its potency to Dopamine D1 stimulating effect in the adenylate cyclase assay.
[2] = target: D(2) dopamine receptor (Rattus norvegicus) (UniProt P61169); assay: Percent of maximal inhibition by change of S2/S1 versus control at 1 uM for the acetylcholine (ACh) release as a model for Dopamine D2 receptor activation.; type: functional; set-up: scale not given: the % may be the effect or the level left
Sequence of D(2) dopamine receptor (Rattus norvegicus) (P61169 whole entry): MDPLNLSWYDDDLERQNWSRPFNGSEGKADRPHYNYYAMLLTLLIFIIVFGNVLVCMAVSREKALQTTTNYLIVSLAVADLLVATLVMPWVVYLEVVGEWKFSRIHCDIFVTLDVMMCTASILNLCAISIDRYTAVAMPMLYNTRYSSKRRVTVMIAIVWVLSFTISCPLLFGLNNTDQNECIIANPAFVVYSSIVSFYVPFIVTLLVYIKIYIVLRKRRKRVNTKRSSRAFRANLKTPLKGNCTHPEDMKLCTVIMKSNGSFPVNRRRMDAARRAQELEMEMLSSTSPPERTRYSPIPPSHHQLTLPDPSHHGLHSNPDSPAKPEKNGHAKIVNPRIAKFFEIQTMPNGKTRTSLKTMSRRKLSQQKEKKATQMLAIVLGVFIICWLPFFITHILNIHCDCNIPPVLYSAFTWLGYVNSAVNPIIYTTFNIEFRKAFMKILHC
Method in brief: (§1)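 Electrically evoked acetylcholine release measured in rat striatal slices.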

Bos taurus = species on record: Bos taurus; assay: Percent of maximal effect of 125 uM Dopamine in the adenylate cyclase assay.; type: functional
Method in brief: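 Dopamine-sensitive adenylate cyclase assay run on bovine retina tissue.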

[3] = target: D(2) dopamine receptor (Rattus norvegicus) (UniProt P61169); details: 1 uM
[4] = target: D(2) dopamine receptor (Rattus norvegicus) (UniProt P61169); assay: Compound was evaluated for its potency to inhibit electrically evoked acetylcholine (ACh) release as a model for Dopamine D2 receptor activation.; type: functional
Method in brief: as §1

[5] = target: D(2) dopamine receptor (Rattus norvegicus) (UniProt P61169); assay: Percent of maximal inhibition by change of S2/S1 versus control at 1 uM for the cetylcholine (ACh) release as a model for Dopamine D2 receptor activation.; type: functional; set-up: scale not given: the % may be the effect or the level left
Method in brief: as §1

Structure (SMILES): CN1Cc2ccccc2[C@H]2c3cccc4[nH]cc(c34)C[C@H]21
- pD2 [1]: 6.1
- Control [2]: 0%
- Relative activity (Bos taurus): 57%

Structure (SMILES): CN1CCc2cccc3c2[C@H]1Cc1ccc(O)c(O)c1-3 [APOMORPHINE]
- Control [3]: 85%
- pD2 [1]: 6.2
- Relative activity (Bos taurus): 38%
- pD2 [4]: 7.5

Structure (SMILES): CCCCN1Cc2ccccc2[C@H]2c3cccc4[nH]cc(c34)C[C@H]21
- Control [5]: 0%
- Relative activity (Bos taurus): 0%

Structure (SMILES): CCN1Cc2ccccc2[C@H]2c3cccc4[nH]cc(c34)C[C@H]21
- pD2 [1]: 6
- Control [2]: 0%
- Relative activity (Bos taurus): 72%

Structure (SMILES): c1ccc2c(c1)CN[C@@H]1Cc3c[nH]c4cccc(c34)[C@H]21
- pD2 [1]: 6.3
- Control [2]: 0%
- Relative activity (Bos taurus): 82%

Structure (SMILES): CCCN1Cc2ccccc2[C@H]2c3cccc4[nH]cc(c34)C[C@H]21
- pD2 [1]: 5.7
- Control [2]: 0%
- Relative activity (Bos taurus): 55%

Structure (SMILES): CN1CCC[C@H]2c3cccc4[nH]cc(c34)C[C@H]21
- Control [5]: 30%
- pD2 [1]: 5.2
- Relative activity (Bos taurus): 24%
- pD2 [4]: 7.5

Structure (SMILES): Oc1ccc([C@@H]2CNCc3ccccc32)cc1O
- Control [5]: 0%
- pD2 [1]: 6
- Relative activity (Bos taurus): 86%

Structure (SMILES): CN1Cc2ccccc2[C@H]2c3cccc4c3C(CN4)C[C@H]21 (stereo not given in full)
- Control [5]: 0%
- Relative activity (Bos taurus): 0%

Structure (SMILES): Oc1cc2c(cc1O)C(c1ccccc1)CNCC2 (stereo not given) [SKF-38393]
- Control [5]: 0%
- pD2 [1]: 6.6
- Relative activity (Bos taurus): 58%
